According to ChEMBL document CHEMBL3588843, “Synthesis of C-5″ and C-6″-modified α-GalCer analogues as iNKT-cell agonists” (Bioorg Med Chem, 2015):
Active and inactive are the calls of the source. The calls are words filed in the database; no cut-off is given here.

What was measured:
[1] = test system: Mus musculus; test: In vivo activation of iNKT cells in C57BL/6 mouse assessed as stimulation of IFNgamma production in serum at 5 ug, ip after 16 hrs by ELISA relative to alpha-GalCer; format: functional, organism-based
In short: (§1)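 C57BL/6 mice, 5–12 weeks old, in-house bred or purchased. Glycolipid dissolved in PBS with DMSO, given intraperitoneally at 5 μg per mouse. Mice bled 4 h (IL-4) and 16 h (IFN-γ) after injection; cytokines measured in serum. At least 2 separate experiments, 5–8 mice per group per glycolipid.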

[2] = test system: Mus musculus; test: In vivo activation of iNKT cells in C57BL/6 mouse assessed as stimulation of IL4 production in serum at 5 ug, ip after 4 hrs by ELISA; format: functional, organism-based; in short: as §1

With CCCCCCCCCCCCCCCCCCCCCCCCCC(=O)N[C@@H](CO[C@H]1O[C@H](C(=O)NCc2cccc3ccccc23)[C@H](O)[C@H](O)[C@H]1O)[C@H](O)[C@H](O)CCCCCCCCCCCCCC the Activity [1] was “inactive” and the Activity [2] was “inactive”.

With CCCCCCCCCCCCCCCCCCCCCCCCCC(=O)N[C@@H](CO[C@H]1O[C@H](COC(=O)Nc2ccncc2)[C@H](O)[C@H](O)[C@H]1O)[C@H](O)[C@H](O)CCCCCCCCCCCCCC the Activity [1] was “Active” and the Activity [2] was “Active”.

For CCCCCCCCCCCCCCCCCCCCCCCCCC(=O)N[C@@H](CO[C@H]1O[C@H](COC(=O)Nc2cccc3ccccc23)[C@H](O)[C@H](O)[C@H]1O)[C@H](O)[C@H](O)CCCCCCCCCCCCCC, the Activity [1] was “Active” and the Activity [2] was “Active”.

For CCCCCCCCCCCCCCCCCCCCCCCCCC(=O)N[C@@H](CO[C@H]1O[C@H](C(=O)NCc2ccc(Cl)c(Cl)c2)[C@H](O)[C@H](O)[C@H]1O)[C@H](O)[C@H](O)CCCCCCCCCCCCCC, the Activity [1] was “inactive” and the Activity [2] was “inactive”.

With CCCCCCCCCCCCCCCCCCCCCCCCCC(=O)N[C@@H](CO[C@H]1O[C@H](C(=O)Nc2ccc(Cl)c(Cl)c2)[C@H](O)[C@H](O)[C@H]1O)[C@H](O)[C@H](O)CCCCCCCCCCCCCC the Activity [1] was “inactive” and the Activity [2] was “inactive”.

In the case of CCCCCCCCCCCCCCCCCCCCCCCCCC(=O)N[C@@H](CO[C@H]1O[C@H](C(=O)Nc2ccccc2)[C@H](O)[C@H](O)[C@H]1O)[C@H](O)[C@H](O)CCCCCCCCCCCCCC, the Activity [1] is reported as “Active” and the Activity [2] is reported as “inactive”.

CCCCCCCCCCCCCCCCCCCCCCCCCC(=O)N[C@@H](CO[C@H]1O[C@H](C(=O)NCCc2ccccc2)[C@H](O)[C@H](O)[C@H]1O)[C@H](O)[C@H](O)CCCCCCCCCCCCCC was tested, and the Activity [1] was “inactive” and the Activity [2] was “inactive”.

With CCCCCCCCCCCCCCCCCCCCCCCCCC(=O)N[C@@H](CO[C@H]1O[C@H](C(=O)NCc2ccsc2)[C@H](O)[C@H](O)[C@H]1O)[C@H](O)[C@H](O)CCCCCCCCCCCCCC the Activity [1] was “Active” and the Activity [2] was “inactive”.

In the case of CCCCCCCCCCCCCCCCCCCCCCCCCC(=O)N[C@@H](CO[C@H]1O[C@H](C(=O)NCc2ccccc2)[C@H](O)[C@H](O)[C@H]1O)[C@H](O)[C@H](O)CCCCCCCCCCCCCC, the Activity [1] is reported as “inactive” and the Activity [2] is reported as “inactive”.

In the case of CCCCCCCCCCCCCCCCCCCCCCCCCC(=O)N[C@@H](CO[C@H]1O[C@H](COC(=O)Nc2ccc(Cl)cc2)[C@H](O)[C@H](O)[C@H]1O)[C@H](O)[C@H](O)CCCCCCCCCCCCCC, the Activity [1] is reported as “Active” and the Activity [2] is reported as “Active”.
